# G6PDH counter: L. mesenteroides G6PDH inhibition counter-screen. Purified L. mesenteroides G6PDH, diaphorase/resazurin coupled fluorescence, 45 min. inhibition, % at 5 µM. hit rate 0.12% among 200,000
# WT yeast gro inh: growth inhibition of WT yeast, mitochondrial fusion screen | mitochondrial fusion phenotypic screen, WT strain | inhibition, % at 10 µM | hit rate 2.1% among 190,000; in the data active = inhibition above about 58%; tested in S. cerevisiae
# Lmaj promast: reduces viability of Leishmania major promastigotes. resazurin fluorescence viability. inhibition, % at 10 µM. hit rate 9% among 200,000. AID 1063;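 note: promastigotes grown with compound for 44 hours at 28 °C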
# Diaph act CS: counter-screen for diaphorase-based assays: diaphorase activators and chemical reducers | Diaphorase/resazurin coupled assay, resorufin fluorescence, 16 min; stronger effect = higher value; 1 = vehicle wells, 0 = NADH-free wells | activation factor at 20 µM | hit rate 0.005% among 190,000 | AID 1229;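 active = diaphorase activity raised at least twofold by the compound at 20 µM; inactive = activation factor below 2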
#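 Material: Purified diaphorase enzyme from Clostridium kluyveri | Buffer or medium: 50 mM HEPES pH 7.4 with 4.542 mM MgCl2, 0.005% Tween 20 | Times: 16 min enzyme reaction, ambient temperature | Signal: Red resorufin fluorescence at 544/590 nm excitation/emission | Measure: Increased resorufin signal from activators or reducing compounds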
# Diaphorase inh: counter-screen for diaphorase-based assays: diaphorase inhibitors and chemical oxidizers. diaphorase resazurin-to-resorufin fluorescence, NADH, 16 min; bacterial (C. kluyveri) enzyme, not human. inhibition, % at 20 µM. hit rate 0.69% among 190,000. AID 1217;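 active = primary screen inhibition at 20 µM above a set limit, cut at about 50% in these data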;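 note: plate controls were DMSO with full reaction for no effect and wells lacking NADH for full effect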
#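 Assay system: diaphorase enzyme from Clostridium kluyveri. Quantity: enzyme working solution with 0.14 U/mL diaphorase. Schedule: reaction incubation of 16 min at room temperature. Technique: resorufin fluorescence, excitation 544 nm, emission 590 nm. Controls: No-NADH positive control and DMSO neutral control.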
# The depositor's hits bear a star; nt = no result shown. Hits are enriched below; roughly 11% of the tested compounds scored in any of these assays. Cut-off read from the data, not from the text of the source, unless noted: active = inhibition above about 50%; inactive = the rest.
SMILES,G6PDH counter,WT yeast gro inh,Lmaj promast,Diaph act CS,Diaphorase inh
Clc1ccc(OCc2nn3c(C4CCCCC4)nnc3s2)cc1,-45,30,-6,0.8,21
COc1ccccc1NC(=O)c1ccc(Cl)c(S(=O)(=O)N2CCOCC2)c1,5,2,2,0.8,19
COc1cc(CN2CC(C)OC(C)C2)cc(OC)c1 (stereo not drawn),nt,nt,-4,nt,nt
Cc1ccc(OCC(=O)NNC(=O)c2cccnc2)cc1C,10,-9,-7,0.9,13
COC(=O)CNC(=O)c1c(-c2ccccc2Cl)noc1C,0,-3,-9,0.9,12
O=C(NCCc1nc2ccccc2[nH]1)/C(=C/c1ccco1)NC(=O)c1ccc(Br)o1,-21,-10,7,0.7,30
OCCC1CN(Cc2ccc(C(F)(F)F)cc2)CCN1Cc1ccccc1 (stereo not drawn),10,-19,49,0.9,8
C=CCn1c(=NC(=O)C2CCCCC2)sc2cc(NC(C)=O)ccc21,-22,2,80*,1,0
COc1ccc(C(=O)/C=C/C(=O)N(Cc2ccc3c(c2)OCO3)C(C(=O)NC2CCCCC2)c2ccncc2)c(O)c1 (stereo not drawn),14,6,55*,0.8,16
Cc1ccc(C)c(S(=O)(=O)N2CCCOC2CNC(=O)C(=O)NCCCn2ccnc2)c1 (stereo not drawn),3,3,-3,0.9,13
CCCCN(CC)CCCNC(=S)Nc1ccc2nc(N3CCN(C)CC3)cc(C)c2c1,-5,22,56*,1.4,-44
Cc1ccc(O)c(NC(=O)c2cccc(NC(=O)c3ccco3)c2)c1,3,18,98*,1,-2
Cc1ccc[n+](C(C)C(=O)c2ccc(-c3ccccc3)cc2)c1 (stereo not drawn),-5,13,98*,0.9,15
O=C(NC1CCCCC1)C(c1ccc(F)cc1)N(CCc1ccccc1)C(=O)CN1C(=O)c2ccccc2S1(=O)=O (stereo not drawn),-12,5,50*,1,2
CN(CCCN1CCOCC1)Cc1nc(-c2ccccc2)no1,19,5,78*,0.9,6
O=C(C1CCN(C2CCN(CC3CC=CCC3)CC2)CC1)N1CCOCC1 (stereo not drawn),15,2,76*,0.8,20
CCOC(=O)c1c(C(C)(C)C)oc2ccc(O)cc12,8,-20,100*,0.8,22
N#C/C(=N\Nc1ccc(Cl)cc1)C(=N)N1CCCCC1,3,0,73*,1,1
CC(=O)Nc1nonc1NC(=O)COc1ccccc1,-3,-14,-4,0.9,8
Cn1c(=O)n(Cc2ccc(Cl)cc2)c2ccccc21,-2,9,-2,0.9,6
c1ccc(SCCN2CCc3ccccc3C2)cc1,-3,-6,0,0.7,25
CCOC(=O)c1c(C)oc2c1c(C=NCc1ccccn1)c(O)c1ccccc12,-52,5,98*,0.4,64*
Cc1cccc(C(=O)c2cnc3ccccc3c2-c2ccccc2)c1,4,62*,21,1,1
O=[N+]([O-])c1cc(-c2n[nH]c(-c3ccccc3)n2)cc([N+](=O)[O-])c1,3,23,98*,1,-2
COc1cc(OC)c(NC(=O)c2ccc3c(SCC(=O)O)c4c(nc3c2)CCCC4)cc1Cl,-7,-11,-1,0.8,18
SMILES,G6PDH counter,WT yeast gro inh,Lmaj promast,Diaph act CS,Diaphorase inh
Clc1cccc(Cl)c1CNc1ccc(N2CCCC2)cc1,14,-3,14,0.2,76*
Cc1cc(C)c2c(N)c(C(=O)c3ccc(Cl)cc3)sc2n1,1,10,71*,1,-4
COc1ccc(O)c(CN2CCN(C/C=C/c3ccccc3)CC2)c1,5,4,85*,0.9,11
c1ccc(N(c2ccccc2)c2nc(N3CCCC3)nc(-n3ccnc3)n2)cc1,2,78*,98*,0.8,17
O=c1/c(=C\c2cccnc2)sc2nc3ccccc3n12,2,-9,2,0.8,18
CCOc1cccc2cc(C(=O)Nc3ccccc3-c3ccccc3)c(=O)oc12,-8,-16,44,0.9,13
COc1cccc(/C=N\NC(=O)Cn2nnc3ccccc32)c1O,-6,-12,4,0.9,14
CC(=O)c1ccccc1OCC(O)CN1CCN(CCN2C(=O)c3cccc4cccc(c34)C2=O)CC1 (stereo not drawn),7,9,99*,0.9,10
COCCCNC(=O)CS(=O)(=O)Cc1nc(-c2cccc(OC)c2)oc1C,5,75*,-7,1,0
C=C(C)Cn1c(SCC(=O)O)nc2c1c(=O)[nH]c(=O)n2C,-21,10,-6,0.9,14
CC1(C)CC(=O)C(=Cc2cn(-c3ccccc3)nc2-c2ccc(Cl)cc2)C(=O)C1,7,-1,69*,0.8,21

# Screens as filed in PubChem BioAssay.
